Experimental data as given in paper PMC3859345 (Science translational medicine, 2013).
“Also recorded” adds a separate entry of the source. Where no end group is shown, it is not given here. The star is where a group is joined. FITC = O=C1OC2(c3ccc(O)cc3Oc3cc(O)ccc32)c2ccc(NC(=S)*)cc21; Ahx = NCCCCCC(=O)O

Legend:
[1] = system: H460, FLO1, OE33, and OE19 adenocarcinoma cells; assay: Confocal fluorescence microscopy, control peptides; type: binding, human; conditions: compared with ASY*-FITC
adenocarcinoma cells = assay: Flow cytometry, adenocarcinoma cells; type: binding, human; conditions: for mean intensity of controls lower than that for ASY*-FITC: flow cytometry, relative to ASY*-FITC
Procedure, shortened: (§1)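 Adenocarcinoma and non-neoplastic Q-hTERT cells, grown as adherent monolayers at 37°C, 5% CO2, incubated with FITC-labelled peptide, with FITC-labelled control peptides (including a scrambled sequence), or left unstained. Mean fluorescence intensity measured by flow cytometry.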

Q-hTERT cells [2] = assay: Flow cytometry, Q-hTERT cells; type: binding, human
Procedure, shortened: as §1

[3] = Fluorescence emission spectra; type: physicochemical; conditions: 100 μM in PBS, 471 nm excitation
H460 cells [4] = assay: Competitive binding with ASY*-FITC on H460 cells; design: species or system human; conditions: unlabeled competitor 100 to 1000 μM (GGG* control at concentrations up to 1000 μM, P>0.05, unpaired t-test)
ovarian cancer = conditions: topical administration, mouse model of ovarian cancer; cited from earlier work
[5] = system: OE33 adenocarcinoma cells; assay: Confocal fluorescence microscopy, OE33; type: binding, human
Procedure, shortened: (§2)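 Adherent OE19 and OE33 esophageal carcinoma monolayers maintained at 37°C, 5% CO2 in RPMI-1640 with 10% FBS, penicillin/streptomycin and 5 μg/ml plasmocin. FITC-labelled peptide binding to the plasma membrane examined by confocal fluorescence microscopy.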

Q-hTERT cells [6] = assay: Confocal fluorescence microscopy, Q-hTERT; type: binding, human; conditions: Q-hTERT BE cells
Procedure, shortened: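 Non-neoplastic Q-hTERT Barrett's cells kept in keratinocyte serum-free medium with 50 μg/ml bovine pituitary extract, 0.005 μg/ml recombinant human EGF and penicillin/streptomycin, as adherent monolayers at 37°C, 5% CO2. Binding of FITC-labelled peptide checked by confocal fluorescence microscopy.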

H460 cells [7] = assay: Binding affinity; design: species or system human; conditions: read-out: apparent dissociation constant (kd); ASY*-FITC to H460 cells; averages from 3 independent experiments; least squares fit
Procedure, shortened: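 Human H460 lung adenocarcinoma cells were grown as adherent monolayers in DMEM with 10% FBS and 100 U/ml penicillin/streptomycin at 37°C, 5% CO2. They were incubated with FITC-labeled test peptide, and the apparent dissociation constant was derived from cell-bound fluorescence. Values are averages of 3 independent experiments.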

human subjects [8] = conditions: in vivo
[9] = system: Barrett's neoplasia (HGD/EAC); assay: Confocal endomicroscopy in vivo after topical peptide administration; design: species or system human
H460 cells [10] = assay: Binding kinetics; design: species or system human; conditions: ASY*-FITC to H460 cells; least squares fit
Procedure, shortened: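 H460 lung adenocarcinoma cells grown as adherent monolayers in DMEM with 10% FBS and 100 U/ml penicillin/streptomycin at 37°C, 5% CO2. Association time constant k determined for FITC-labelled peptide binding to these cells.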

[11] = system: OE19 adenocarcinoma cells; assay: Confocal fluorescence microscopy, OE19; type: binding, human
Procedure, shortened: as §2

[12] = system: FLO1 adenocarcinoma cells; assay: Confocal fluorescence microscopy, FLO1; type: binding, human
Procedure, shortened: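 FLO1 esophageal adenocarcinoma cells cultured as adherent monolayers in DMEM with 10% FBS, penicillin/streptomycin and 5 μg/ml plasmocin at 37°C, 5% CO2. Plasma-membrane binding of FITC-labelled peptide assessed by confocal fluorescence microscopy.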

[13] = system: H460 adenocarcinoma cells; assay: Confocal fluorescence microscopy, H460; type: binding, human
Procedure, shortened: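 Adherent H460 cultures (DMEM, 10% FBS, P/S, 37°C, 5% CO2) were incubated with FITC-labeled test peptide and examined by confocal fluorescence microscopy for plasma-membrane labeling. Non-neoplastic Q-hTERT Barrett's cells, grown in keratinocyte serum-free medium with 50 μg/ml bovine pituitary extract and 0.005 μg/ml EGF, were the control line.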

[14] = Stability testing of lyophilized powder; type: physicochemical; conditions: −20°C
Procedure, shortened: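 GMP-synthesized FITC-peptide aliquoted into amber vials crimp-sealed with septa and stored at −20°C. Monitored by appearance (colour), HPLC and mass spectrometry over 3 years.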

[15] = system: human esophageal mucosa (squamous, BE, HGD, EAC); assay: Ex vivo fluorescence stereomicroscopy of resected esophageal specimens; type: binding; conditions: 1 mm^2 regions, 12 EMR specimens
human subjects [16] = assay: Peptide safety in humans
[17] = system: human H460 adenocarcinoma cells; assay: Phage display biopanning, phage count / pfu binding to H460 cells; conditions: pfu counts

Which “fluorescence signal of control peptides” value [1] does the source give for GGGAGGGAGGGK-FITC here?
Its value is “Significantly less signal”.

And the “mean intensity of controls lower than that for ASY*-FITC” value (adenocarcinoma cells)?
Its value is under 3 fold.

What about the “difference between ASY*-FITC and control peptides on binding to Q-hTERT cells” value (Q-hTERT cells [2]) of the same molecule?
Its value is “No difference”.

With `O=C1OC2(c3ccc(O)cc3Oc3cc(O)ccc32)c2ccc(N=C=S)cc21` [FITC, reference compound] as the molecule, how does the peak emission [3] read?
The peak emission was 519 nm.

With GGGAGGGAGGGK as the molecule, how does the “inhibition of ASY*-FITC binding (fluorescence intensity)” value (H460 cells [4]) read?
Its value is “No significant reduction in fluorescence intensity”.

With “γ-glutamyl hydroxymethyl rhodamine green” as the molecule, how does the “time to fluorescence activation” value (ovarian cancer) read?
Its value is ~ 1 minute.

For ASYNYDA [ASY*-FITC], which peak emission [3] is on record?
Its peak emission is 519 nm.

And the “binding to plasma membrane (confocal), OE33” value [5]?
Its value is “binding of ASY*-FITC to the plasma membrane; also recorded: specific binding”.

And the “binding to Q-hTERT cells” value (Q-hTERT cells [6])?
Its value is “did not bind to Q-hTERT cells”.

What about the Kd (H460 cells [7]) of the same molecule?
The Kd was 32 nM.

And the “mean post/pre-EMR WBC ratio at 24 hours” value (human subjects [8])?
The value was 1.7±0.4.

What about the “post/pre-EMR WBC ratio without peptide compared with peptide and EMR” value (human subjects [8]) of the same molecule?
The value was “not significantly different”.

And the “greater fluorescence intensity for HGD/EAC (neoplasia) than for BE and squamous” value ([9]; 25 human subjects, topical 5 ml of 100 μM, 5 min incubation)?
Its value is 3.8 fold.

What about the “in vivo binding, HGD and EAC” value ([9]; HGD and EAC crypts, confocal endomicroscopy) of the same molecule?
The value was “specific peptide binding to neoplastic crypts”.

And the “specificity for HGD/EAC” value ([9]; T/B ratio threshold 4.2, 95% CI: 85%–100%, 25 human subjects)?
Its value is 97%.

What about the “in vivo binding, squamous epithelium” value ([9]; normal squamous epithelium, confocal endomicroscopy) of the same molecule?
Its value is “no peptide binding”.

What about the onset of binding ([9]; topical administration) of the same molecule?
Its onset of binding is ~ 5 minutes.

And the “apparent association rate constant (k)” value (H460 cells [10])?
The value was 0.2 min⁻¹.

And the “binding to plasma membrane (confocal), OE19” value [11]?
Its value is “binding of ASY*-FITC to the plasma membrane; also recorded: specific binding”.

What about the “binding on flow cytometry (in words)” value (adenocarcinoma cells; compared with control peptides) of the same molecule?
The value was “stronger binding to the adenocarcinoma cells”.

What about the “binding to plasma membrane (confocal), FLO1” value [12] of the same molecule?
The value was “binding of ASY*-FITC to the plasma membrane; also recorded: specific binding”.

What about the “difference between ASY*-FITC and control peptides on binding to Q-hTERT cells” value (Q-hTERT cells [2]) of the same molecule?
Its value is “No difference”.

And the “binding to plasma membrane (confocal), H460” value [13]?
The value was “binding of ASY*-FITC to the plasma membrane”.

What about the “purity on HPLC at end of stability testing” value ([14]; 36 months, initial 97%) of the same molecule?
Its value is 95%.

And the “change in purity on HPLC” value ([14]; over 36 months (97% to 95%))?
The value was ~ 2%.

What about the “mean fluorescence intensities for HGD and EAC versus non-dysplastic BE and squamous” value [15] of the same molecule?
Its value is “significantly greater than non-dysplastic BE and squamous”.

And the “mean WBC count ratio by day 5” value (human subjects [16]; 14 out of 21 patients with leukocytosis resolved, SD, P<0.01, Mann Whitney test)?
Its value is 1.1±0.2.

And the “mean white blood cell (WBC) count at 24 hours” value (human subjects [16]; 21 patients with EMR, baseline 7.0×10^3, P<0.01, unpaired t-test, transient)?
The value was 11.1×10^3.

And the “safety of topical application (in words)” value (human subjects [16]; BE patients, topical)?
The value was “safe and effective”.

And the “patients with leukocytosis resolved by day 5” value (human subjects [16]; after EMR with peptide, remaining 7 patients after day 5)?
The value was 14 out of 21.

And the urinalyses (human subjects [16]; all 25 patients, baseline and post-procedure)?
The urinalyses was “within normal limits”.

And the “relation of adverse events to the peptide” value (human subjects [16]; all adverse events, clinical study)?
The value was “unlikely to have been related to the peptide”.

What about the “toxicity attributed to the peptide” value (human subjects [16]; animal and patient studies) of the same molecule?
Its value is “No toxicity was attributed to the peptide”.

With ASYNYDA [ASYNYDA phage] as the molecule, how does the “greater binding for H460 than for Q-hTERT cells” value ([17]; H460 vs Q-hTERT BE cells) read?
Its value is 5.3 fold.

And the “greater binding for H460 cells in comparison to wild-type (WT)-phage” value ([17]; vs WT-phage (no peptides expressed))?
The value was over 10 fold.

Which results are given for AADYYSN-GGGSK-FITC?
fluorescence signal of control peptides [1]: Significantly less signal; mean intensity of controls lower than that for ASY*-FITC (adenocarcinoma cells): < 3 fold; difference between ASY*-FITC and control peptides on binding to Q-hTERT cells (Q-hTERT cells [2]): No difference

Which “fluorescence signal of control peptides” value [1] does the source give for MNDPIPQ-GGGSK-FITC here?
Its value is “Significantly less signal”.

What about the “mean intensity of controls lower than that for ASY*-FITC” value (adenocarcinoma cells) of the same molecule?
Its value is under 3 fold.

And the “difference between ASY*-FITC and control peptides on binding to Q-hTERT cells” value (Q-hTERT cells [2])?
Its value is “No difference”.

For {FITC-Ahx}-ASYNYDA, which “fluorescence signal of control peptides” value [1] is on record?
The value was “Significantly less signal”.

What about the “mean intensity of controls lower than that for ASY*-FITC” value (adenocarcinoma cells) of the same molecule?
Its value is under 3 fold.

And the “difference between ASY*-FITC and control peptides on binding to Q-hTERT cells” value (Q-hTERT cells [2])?
Its value is “No difference”.
